Measured values taken from ChEMBL document CHEMBL1255354, “Methicillin-resistant Staphylococcus saprophyticus isolates carrying staphylococcal cassette chromosome mec have emerged in urogenital tract infections” (2008).
In brackets after ≈: the same amount, converted by molar mass.

Key:
[1] = test system: Staphylococcus saprophyticus; assay: Antibacterial activity against methicillin-resistant mecA-positive Staphylococcus saprophyticus isolates isolated from genitourinary tracts of acute cystitis patient after 24 hrs at 35 degC by agar dilution method; type: functional; conditions: Urine
Summary of the method: (§1)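 MICs by agar dilution per CLSI M7-A6 on Mueller-Hinton agar, plates incubated 35°C for 24 h. Isolates identified as S. saprophyticus by Gram stain, catalase, coagulase, DNase, egg yolk mannitol salt agar growth, novobiocin susceptibility and ID 32 API Staph; mecA detected by dot-blot hybridization.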

[2] = test system: Staphylococcus saprophyticus; assay: Antibacterial activity against methicillin-resistant mecA-positive Staphylococcus saprophyticus isolate TSU67 isolated from genitourinary tracts of acute cystitis patient after 24 hrs at 35 degC by agar dilution method; type: functional; conditions: isolate TSU67, Urine; summary of the method: as §1
[3] = test system: Staphylococcus saprophyticus; assay: Antibacterial activity against methicillin-resistant mecA-positive Staphylococcus saprophyticus isolate TSU69 isolated from genitourinary tracts of acute cystitis patient after 24 hrs at 35 degC by agar dilution method; type: functional; conditions: isolate TSU69, Urine; summary of the method: as §1
[4] = test system: Staphylococcus saprophyticus; assay: Antibacterial activity against methicillin-resistant mecA-positive Staphylococcus saprophyticus isolate TSU90 isolated from genitourinary tracts of acute cystitis patient after 24 hrs at 35 degC by agar dilution method; type: functional; conditions: isolate TSU90, Urine; summary of the method: as §1
[5] = test system: Staphylococcus saprophyticus; assay: Antibacterial activity against methicillin-resistant mecA-positive Staphylococcus saprophyticus isolate TSU47 isolated from genitourinary tracts of acute cystitis patient after 24 hrs at 35 degC by agar dilution method; type: functional; conditions: isolate TSU47, Urine; summary of the method: as §1
[6] = test system: Staphylococcus saprophyticus; assay: Antibacterial activity against methicillin-resistant mecA-positive Staphylococcus saprophyticus isolate TSU18 isolated from genitourinary tracts of acute cystitis patient after 24 hrs at 35 degC by agar dilution method; type: functional; conditions: isolate TSU18, Urine; summary of the method: as §1
[7] = test system: Staphylococcus saprophyticus; assay: Antibacterial activity against methicillin-resistant mecA-positive Staphylococcus saprophyticus isolate TSU57 isolated from genitourinary tracts of acute cystitis patient after 24 hrs at 35 degC by agar dilution method; type: functional; conditions: isolate TSU57, Urine; summary of the method: as §1
[8] = test system: Staphylococcus saprophyticus; assay: Antibacterial activity against methicillin-resistant mecA-positive Staphylococcus saprophyticus isolate TSU33 after 24 hrs at 35 degC by agar dilution method; conditions: isolate TSU33, 24 h
[9] = test system: Staphylococcus saprophyticus; assay: Antibacterial activity against methicillin-resistant mecA-positive Staphylococcus saprophyticus isolate TSU28 isolated from genitourinary tracts of acute cystitis patient after 24 hrs at 35 degC by agar dilution method; type: functional; conditions: isolate TSU28, Urine; summary of the method: as §1

Structure (SMILES)	MIC90 [1] [mg/L]	MIC [2] [mg/L]	MIC [3] [mg/L]	MIC [4] [mg/L]	MIC [5] [mg/L]	MIC [6] [mg/L]	MIC50 [1] [mg/L]	MIC [7] [mg/L]	MIC [8] [mg/L]	MIC [9] [mg/L]
CC1COc2c(N3CCN(C)CC3)c(F)cc3c(=O)c(C(=O)O)cn1c23 (stereo unspecified) [OFLOXACIN]	1 (≈ 2.77 µM)	1 (≈ 2.77 µM)	1 (≈ 2.77 µM)	–	–	–	–	–	–	–
Cc1nnc(SCC2=C(C(=O)O)N3C(=O)[C@@H](NC(=O)Cn4cnnn4)[C@H]3SC2)s1 [CEFAZOLIN]	2 (≈ 4.4 µM)	128 (≈ 282 µM)	128 (≈ 282 µM)	64 (≈ 141 µM)	4 (≈ 8.8 µM)	16 (≈ 35.2 µM)	1 (≈ 2.2 µM)	16 (≈ 35.2 µM)	1 (≈ 2.2 µM)	32 (≈ 70.4 µM)
NCC[C@H](O)C(=O)N[C@@H]1C[C@H](N)[C@@H](O[C@H]2O[C@H](CN)CC[C@H]2N)[C@H](O)[C@H]1O[C@H]1O[C@H](CO)[C@@H](O)[C@H](N)[C@H]1O [ARBEKACIN]	≤ 0.06	≤ 0.06	≤ 0.06	≤ 0.06	≤ 0.06	≤ 0.06	≤ 0.06	≤ 0.06	≤ 0.06	≤ 0.06
C[C@@H](O)[C@H]1C(=O)N2C(C(=O)O)=C(SCCNC=N)C[C@H]12 [IMIPENEM ANHYDROUS]	≤ 0.06	0.125 (≈ 0.418 µM)	0.125 (≈ 0.418 µM)	0.125 (≈ 0.418 µM)	0.125 (≈ 0.418 µM)	≤ 0.06	≤ 0.06	0.125 (≈ 0.418 µM)	≤ 0.06	0.125 (≈ 0.418 µM)
CN[C@H](CC(C)C)C(=O)N[C@H]1C(=O)N[C@@H](CC(N)=O)C(=O)N[C@H]2C(=O)N[C@H]3C(=O)N[C@H](C(=O)N[C@H](C(=O)O)c4cc(O)cc(O)c4-c4cc3ccc4O)[C@H](O)c3ccc(c(Cl)c3)Oc3cc2cc(c3O[C@@H]2O[C@H](CO)[C@@H](O)[C@H](O)[C@H]2O[C@H]2C[C@](C)(N)[C@H](O)[C@H](C)O2)Oc2ccc(cc2Cl)[C@H]1O [VANCOMYCIN]	1 (≈ 0.69 µM)	1 (≈ 0.69 µM)	1 (≈ 0.69 µM)	1 (≈ 0.69 µM)	1 (≈ 0.69 µM)	0.5 (≈ 0.345 µM)	0.5 (≈ 0.345 µM)	0.5 (≈ 0.345 µM)	0.5 (≈ 0.345 µM)	1 (≈ 0.69 µM)
CO[C@@]1(NC(=O)Cc2cccs2)C(=O)N2C(C(=O)O)=C(COC(N)=O)CS[C@@H]21 [CEFOXITIN]	2 (≈ 4.68 µM)	32 (≈ 74.9 µM)	32 (≈ 74.9 µM)	16 (≈ 37.4 µM)	8 (≈ 18.7 µM)	16 (≈ 37.4 µM)	2 (≈ 4.68 µM)	16 (≈ 37.4 µM)	8 (≈ 18.7 µM)	16 (≈ 37.4 µM)
C[C@@H]1O[C@@H]1P(=O)(O)O [FOSFOMYCIN]	≥ 512	256 (≈ 1850 µM)	≥ 512	≥ 512	128 (≈ 927 µM)	64 (≈ 464 µM)	128 (≈ 927 µM)	128 (≈ 927 µM)	128 (≈ 927 µM)	≥ 512
NC[C@H]1O[C@H](O[C@H]2[C@H](O)[C@@H](O[C@H]3O[C@H](CO)[C@@H](O)[C@H](N)[C@H]3O)[C@H](N)C[C@@H]2N)[C@H](O)[C@@H](O)[C@@H]1O [KANAMYCIN]	0.5 (≈ 1.03 µM)	0.25 (≈ 0.516 µM)	0.5 (≈ 1.03 µM)	0.5 (≈ 1.03 µM)	0.25 (≈ 0.516 µM)	0.25 (≈ 0.516 µM)	0.25 (≈ 0.516 µM)	0.25 (≈ 0.516 µM)	0.25 (≈ 0.516 µM)	0.25 (≈ 0.516 µM)
CC1(C)S[C@@H]2[C@H](NC(=O)[C@H](N)c3ccccc3)C(=O)N2[C@H]1C(=O)O [AMPICILLIN]	1 (≈ 2.86 µM)	–	–	–	4 (≈ 11.4 µM)	–	0.25 (≈ 0.715 µM)	–	–	–
Cc1onc(-c2ccccc2)c1C(=O)N[C@@H]1C(=O)N2[C@@H]1SC(C)(C)[C@@H]2C(=O)O [OXACILLIN]	1 (≈ 2.49 µM)	256 (≈ 638 µM)	128 (≈ 319 µM)	128 (≈ 319 µM)	64 (≈ 159 µM)	128 (≈ 319 µM)	0.5 (≈ 1.25 µM)	128 (≈ 319 µM)	128 (≈ 319 µM)	256 (≈ 638 µM)
CC[C@H]1OC(=O)[C@H](C)[C@@H](O[C@H]2C[C@@](C)(OC)[C@@H](O)[C@H](C)O2)[C@H](C)[C@@H](O[C@@H]2O[C@H](C)C[C@H](N(C)C)[C@H]2O)[C@](C)(OC)C[C@@H](C)C(=O)[C@H](C)[C@@H](O)[C@]1(C)O [CLARITHROMYCIN]	1 (≈ 1.34 µM)	0.125 (≈ 0.167 µM)	0.125 (≈ 0.167 µM)	16 (≈ 21.4 µM)	16 (≈ 21.4 µM)	16 (≈ 21.4 µM)	≤ 0.06	16 (≈ 21.4 µM)	16 (≈ 21.4 µM)	32 (≈ 42.8 µM)
CC[C@H]1OC(=O)[C@H](C)[C@@H](O[C@H]2C[C@@](C)(OC)[C@@H](O)[C@H](C)O2)[C@H](C)[C@@H](O[C@@H]2O[C@H](C)C[C@H](N(C)C)[C@H]2O)[C@](C)(O)C[C@@H](C)C(=O)[C@H](C)[C@@H](O)[C@]1(C)O [ERYTHROMYCIN]	2 (≈ 2.73 µM)	0.25 (≈ 0.341 µM)	0.25 (≈ 0.341 µM)	64 (≈ 87.2 µM)	64 (≈ 87.2 µM)	64 (≈ 87.2 µM)	0.125 (≈ 0.17 µM)	64 (≈ 87.2 µM)	64 (≈ 87.2 µM)	128 (≈ 174 µM)
